Assay results taken from ChEMBL document CHEMBL1124096, “Potential anticonvulsants. 11. Synthesis and anticonvulsant activity of spiro[1,3-dioxolane-2,3'-indolin]-2'-ones and structural analogues” (J Med Chem, 1988).

Experiments:
[1] = organism: Mus musculus; test: Phase II effective dose against mice for maximal electroshock seizure test (MES) for 0.25 hr of test time; type: functional
In short: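 Phase II quantification: time of peak effect first determined, then median effective dose in the MES test (corneal 60-cycle AC, 50 mA, 0.2 s) found at that time, 0.25 h. Compound given ip.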

[2] = Protective index (TD50/ED50) for MES test in mice; type: ADME, organism-based; details: mouse, in vivo; read-out: PI
In short: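 Protective index taken as TD50 (rotorod) divided by MES ED50. Both measured in Phase II at the time of peak effect, 0.25 h, after ip dosing.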

[3] = Phase II effective dose against mice for toxicity test (TOX) for 0.25 hr of test time; type: organism-based; details: mouse, in vivo
In short: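 Phase II: time of peak neurologic toxicity first determined. Median toxic dose then found by rotorod (1-in. knurled rod, 6 rpm, 1 min) at that time, 0.25 h. Compound given ip.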

[4] = tested on: Mus musculus; test: Ability to protect mice against neurotoxicity (rotarod test) at 300 mg/kg for 0.5 hr in Phase I; no. of animals protected/No. of animals tested 0/4; type: organism-based; design: dose 300 mg/kg; details: in vivo
[5] = Ability to protect mice against subcutaneous pentylenetetrazole seizures (sc-Met) threshold test at 100 mg/kg for 0.5 hr in Phase I; no. of animals protected/No. of animals tested= 0/1; type: functional, organism-based; design: dose 100 mg/kg
[6] = Ability to protect mice against electrically induced seizures (MES) at 100 mg/kg for 0.5 hr in Phase I; no. of animals protected/No. of animals tested= 0/3; type: functional, organism-based; design: dose 100 mg/kg
[7] = Ability to protect mice against electrically induced seizures (MES) at 300 mg/kg for 0.5 hr in Phase I; no. of animals protected/No. of animals tested= 0/1; type: functional, organism-based; design: dose 300 mg/kg
[8] = Ability to protect mice against subcutaneous pentylenetetrazole seizures (sc-Met) threshold test at 300 mg/kg for 0.5 hr in Phase I; no. of animals protected/No. of animals tested= 0/1; type: functional, organism-based; design: dose 300 mg/kg

| SMILES | ED50 [1] [mg/kg] | selectivity ratio [2] | TD50 at 0.25 h [3] [mg/kg] | further results |
| --- | --- | --- | --- | --- |
| CN1C(=O)C2(OCCO2)c2ccccc21 | 90.9 | 1.3 | 118 |  |
| O=C1N(CN2CCCCC2)c2ccccc2C12OCCO2 |  | 1.39 | 187 |  |
| O=C1Nc2ccc(Br)cc2C12OCCO2 | 46.1 | 1.87 | 86.5 |  |
| O=C1Nc2ccccc2C12OCCCO2 | 110 | 1.67 |  |  |
| O=C1Nc2ccc(Cl)cc2C12OCCO2 | 28 | 2.28 | 63.7 |  |
| O=C1N(Cc2ccccc2)c2ccccc2C12OCCO2 |  |  |  | Ratio [4]: no. of animals protected/No. of animals tested 0/4; Ratio [5]: no. of animals protected/No. of animals tested 0/4; Ratio [6]: no. of animals protected/No. of animals tested 0/4; Ratio [7]: no. of animals protected/No. of animals tested 0/4; Ratio [8]: no. of animals protected/No. of animals tested 0/4 |
| O=C1N(CN2CCOCC2)c2ccccc2C12OCCO2 | 90 | 1.89 | 170 |  |
| O=C1Nc2cccc(Cl)c2C12OCCO2 | 95.6 | 1.24 | 122 |  |
| O=C1Nc2ccccc2C12SCCS2 | 174 |  |  |  |
| COC1(OC)C(=O)Nc2ccccc21 | 82 | 2.47 | 203 |  |
| O=C1Nc2ccccc2C12OCCO2 | 69.8 | 1.87 | 130 |  |
| O=C1Nc2ccccc2C12OCCS2 (stereo unspecified) | 60.4 | 1.65 |  |  |
| O=C1Nc2cc(Cl)ccc2C12OCCO2 | 72 | 1.68 | 121 |  |
